Paper PMC9302689 (British Journal of Clinical Pharmacology, 2022)

System: healthy male subjects
Experiment: Pharmaco-EEG
Assay type: in vivo, human
Conditions: 12-hour post-dose period
Procedure, shortened: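 Continuous EEG was recorded from 21 electrodes placed by the 10–20 system, with mastoid electrodes replacing the earlobe ones. Recordings followed IPEG guidelines, twice pre-dose and at 0.5–10 h post-dose. Power spectra for Fz-Cz and Pz-O derivations were split into bands to give total band power (μV). Values were ln-transformed, analysed by MMRM over 12 h against pooled placebo, and back-transformed.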

Compound: CN1CCC23CCCCC2C1Cc1ccc(C(N)=O)cc13 (stereo not drawn) [ALKS 7119, (9α, 13α)‐17‐methylmorphinan‐3‐carboxamide]
- Alpha-power Fz-Cz, LSM CFB (3 mg single oral dose): 0.01 Hz
- Alpha-power Fz-Cz, estimate of difference compared to placebo (3 mg single oral dose): 0 [−0.97, 0.97] P = 1.00 Hz
- Alpha-power Pz-Oz, LSM CFB (3 mg single oral dose): −0.06 Hz
- Alpha-power Pz-Oz, estimate of difference compared to placebo (3 mg single oral dose): −0.16 [−0.41, 0.10] P = .23 Hz
- Beta-power Fz-Cz, LSM CFB (3 mg single oral dose): 0.03 Hz
- Beta-power Fz-Cz, estimate of difference compared to placebo (3 mg single oral dose): −0.09 [−0.31, 0.14] P = .45 Hz
- Beta-power Pz-Oz, LSM CFB (3 mg single oral dose): −0.03 Hz
- Beta-power Pz-Oz, estimate of difference compared to placebo (3 mg single oral dose): −0.16 [−0.36, 0.04] P = .11 Hz
- Delta-power Fz-Cz, LSM CFB (3 mg single oral dose): 0 Hz
- Delta-power Fz-Cz, estimate of difference compared to placebo (3 mg single oral dose): −0.11 [−0.32, 0.10] P = .32 Hz
- Delta-power Pz-Oz, LSM CFB (3 mg single oral dose): −0.12 Hz
- Delta-power Pz-Oz, estimate of difference compared to placebo (3 mg single oral dose): −0.18 [−0.41, 0.05] P = .12 Hz
- Gamma-power Fz-Cz, LSM CFB (3 mg single oral dose): 0.05 Hz
- Gamma-power Fz-Cz, estimate of difference compared to placebo (3 mg single oral dose): −0.04 [−0.25, 0.16] P = .66 Hz
- Gamma-power Pz-Oz, LSM CFB (3 mg single oral dose): 0.09 Hz
- Gamma-power Pz-Oz, estimate of difference compared to placebo (3 mg single oral dose): −0.12 [−0.37, 0.13] P = .35 Hz
- Theta-power Fz-Cz, LSM CFB (3 mg single oral dose): −0.06 Hz
- Theta-power Fz-Cz, estimate of difference compared to placebo (3 mg single oral dose): −0.14 [−0.36, 0.09] P = .23 Hz
- Theta-power Pz-Oz, LSM CFB (3 mg single oral dose): −0.1 Hz
- Theta-power Pz-Oz, estimate of difference compared to placebo (3 mg single oral dose): −0.17 [−0.40, 0.06] P = .15 Hz
- Alpha-power Fz-Cz, LSM CFB (10 mg single oral dose): 0.09 Hz
- Alpha-power Fz-Cz, estimate of difference compared to placebo (10 mg single oral dose): 0.15 [−0.94, 1.24] P = .79 Hz
- Alpha-power Pz-Oz, LSM CFB (10 mg single oral dose): 0.11 Hz
- Alpha-power Pz-Oz, estimate of difference compared to placebo (10 mg single oral dose): 0.01 [−0.25, 0.27] P = .94 Hz
- Beta-power Fz-Cz, LSM CFB (10 mg single oral dose): 0.08 Hz
- Beta-power Fz-Cz, estimate of difference compared to placebo (10 mg single oral dose): −0.03 [−0.26, 0.19] P = .78 Hz
- Beta-power Pz-Oz, LSM CFB (10 mg single oral dose): 0.14 Hz
- Beta-power Pz-Oz, estimate of difference compared to placebo (10 mg single oral dose): 0.01 [−0.19, 0.21] P = .91 Hz
- Delta-power Fz-Cz, LSM CFB (10 mg single oral dose): 0.05 Hz
- Delta-power Fz-Cz, estimate of difference compared to placebo (10 mg single oral dose): −0.05 [−0.26, 0.16] P = .65 Hz
- Delta-power Pz-Oz, LSM CFB (10 mg single oral dose): 0.07 Hz
- Delta-power Pz-Oz, estimate of difference compared to placebo (10 mg single oral dose): 0.01 [−0.23, 0.24] P = .96 Hz
- Gamma-power Fz-Cz, LSM CFB (10 mg single oral dose): 0.09 Hz
- Gamma-power Fz-Cz, estimate of difference compared to placebo (10 mg single oral dose): −0.01 [−0.21, 0.21] P = .95 Hz
- Gamma-power Pz-Oz, LSM CFB (10 mg single oral dose): 0.13 Hz
- Gamma-power Pz-Oz, estimate of difference compared to placebo (10 mg single oral dose): −0.08 [−0.33, 0.17] P = .54 Hz
- Theta-power Fz-Cz, LSM CFB (10 mg single oral dose): 0.02 Hz
- Theta-power Fz-Cz, estimate of difference compared to placebo (10 mg single oral dose): −0.05 [−0.28, 0.18] P = .65 Hz
- Theta-power Pz-Oz, LSM CFB (10 mg single oral dose): 0.04 Hz
- Theta-power Pz-Oz, estimate of difference compared to placebo (10 mg single oral dose): −0.03 [−0.26, 0.20] P = .79 Hz
- Alpha-power Fz-Cz, LSM CFB (25 mg single oral dose): −0.01 Hz
- Alpha-power Pz-Oz, LSM CFB (25 mg single oral dose): −0.01 Hz
- Alpha-power Pz-Oz, estimate of difference compared to placebo (25 mg single oral dose): −0.11 [−0.36, 0.15] P = .41 Hz
- Beta-power Fz-Cz, LSM CFB (25 mg single oral dose): 0.05 Hz
- Beta-power Fz-Cz, estimate of difference compared to placebo (25 mg single oral dose): −0.06 [−0.28, 0.16] P = .58 Hz
- Beta-power Pz-Oz, LSM CFB (25 mg single oral dose): 0.08 Hz
- Beta-power Pz-Oz, estimate of difference compared to placebo (25 mg single oral dose): −0.04 [−0.24, 0.15] P = .66 Hz
- Delta-power Fz-Cz, LSM CFB (25 mg single oral dose): −0.04 Hz
- Delta-power Fz-Cz, estimate of difference compared to placebo (25 mg single oral dose): −0.14 [−0.35, 0.07] P = .19 Hz
- Delta-power Pz-Oz, LSM CFB (25 mg single oral dose): 0 Hz
- Delta-power Pz-Oz, estimate of difference compared to placebo (25 mg single oral dose): −0.06 [−0.31, 0.17] P = .61 Hz
- Gamma-power Fz-Cz, LSM CFB (25 mg single oral dose): 0.06 Hz
- Gamma-power Fz-Cz, estimate of difference compared to placebo (25 mg single oral dose): −0.04 [−0.04, 0.16] P = .69 Hz
- Gamma-power Pz-Oz, LSM CFB (25 mg single oral dose): 0.16 Hz
- Gamma-power Pz-Oz, estimate of difference compared to placebo (25 mg single oral dose): −0.05 [−0.30, 0.20] P = .70 Hz
- Theta-power Fz-Cz, LSM CFB (25 mg single oral dose): −0.06 Hz
- Theta-power Fz-Cz, estimate of difference compared to placebo (25 mg single oral dose): −0.13 [−0.36, 0.09] P = .24 Hz
- Theta-power Pz-Oz, LSM CFB (25 mg single oral dose): −0.04 Hz
- Theta-power Pz-Oz, estimate of difference compared to placebo (25 mg single oral dose): −0.11 [−0.35, 0.12] P = .33 Hz
- Alpha-power Fz-Cz, LSM CFB (50 mg single oral dose): 0.08 Hz
- Alpha-power Fz-Cz, estimate of difference compared to placebo (50 mg single oral dose): 0.13 [−0.81, 1.07] P = .79 Hz
- Alpha-power Pz-Oz, LSM CFB (50 mg single oral dose): 0.03 Hz
- Alpha-power Pz-Oz, estimate of difference compared to placebo (50 mg single oral dose): −0.06 [−0.32, 0.19] P = .62 Hz
- Beta-power Fz-Cz, LSM CFB (50 mg single oral dose): 0.04 Hz
- Beta-power Fz-Cz, estimate of difference compared to placebo (50 mg single oral dose): −0.07 [−0.31, 0.15] P = .51 Hz
- Beta-power Pz-Oz, LSM CFB (50 mg single oral dose): 0.13 Hz
- Beta-power Pz-Oz, estimate of difference compared to placebo (50 mg single oral dose): 0 [−0.20, 0,20] P = 1.00 Hz
- Delta-power Fz-Cz, LSM CFB (50 mg single oral dose): 0 Hz
- Delta-power Fz-Cz, estimate of difference compared to placebo (50 mg single oral dose): −0.10 [−0.31, 0.11] P = .34 Hz
- Delta-power Pz-Oz, LSM CFB (50 mg single oral dose): 0.08 Hz
- Delta-power Pz-Oz, estimate of difference compared to placebo (50 mg single oral dose): 0.02 [−0.21, 0.25] P = .87 Hz
- Gamma-power Fz-Cz, LSM CFB (50 mg single oral dose): 0.01 Hz
- Gamma-power Fz-Cz, estimate of difference compared to placebo (50 mg single oral dose): −0.09 [−0.31, 0.11] P = .39 Hz
- Gamma-power Pz-Oz, LSM CFB (50 mg single oral dose): 0.08 Hz
- Gamma-power Pz-Oz, estimate of difference compared to placebo (50 mg single oral dose): −0.12 [−0.38, 0.13] P = .33 Hz
- Theta-power Fz-Cz, LSM CFB (50 mg single oral dose): 0.02 Hz
- Theta-power Fz-Cz, estimate of difference compared to placebo (50 mg single oral dose): −0.05 [−0.28, 0.17] P = .64 Hz
- Theta-power Pz-Oz, LSM CFB (50 mg single oral dose): 0.08 Hz
- Theta-power Pz-Oz, estimate of difference compared to placebo (50 mg single oral dose): 0.01 [−0.23, 0.24] P = .95 Hz
- Alpha-power Fz-Cz, LSM CFB (75 mg single oral dose): 0.16 Hz
- Alpha-power Fz-Cz, estimate of difference compared to placebo (75 mg single oral dose): 0.32 [−0.64, 1.29] P = .51 Hz
- Alpha-power Pz-Oz, LSM CFB (75 mg single oral dose): 0.14 Hz
- Alpha-power Pz-Oz, estimate of difference compared to placebo (75 mg single oral dose): 0.04 [−0.22, 0.30] P = .75 Hz
- Beta-power Fz-Cz, LSM CFB (75 mg single oral dose): 0.21 Hz
- Beta-power Fz-Cz, estimate of difference compared to placebo (75 mg single oral dose): 0.09 [−0.13, 0.32] P = .40 Hz
- Beta-power Pz-Oz, LSM CFB (75 mg single oral dose): 0.17 Hz
- Beta-power Pz-Oz, estimate of difference compared to placebo (75 mg single oral dose): 0.04 [−0.16, 0.24] P = .69 Hz
- Delta-power Fz-Cz, LSM CFB (75 mg single oral dose): 0.17 Hz
- Delta-power Fz-Cz, estimate of difference compared to placebo (75 mg single oral dose): 0.06 [−0.15, 0.27] P = .55 Hz
- Delta-power Pz-Oz, LSM CFB (75 mg single oral dose): 0.1 Hz
- Delta-power Pz-Oz, estimate of difference compared to placebo (75 mg single oral dose): 0.04 [−0.21, 0.27] P = .76 Hz
- Gamma-power Fz-Cz, LSM CFB (75 mg single oral dose): 0.27 Hz
- Gamma-power Fz-Cz, estimate of difference compared to placebo (75 mg single oral dose): 0.17 [−0.03, 0.37] P = .10 Hz
- Gamma-power Pz-Oz, LSM CFB (75 mg single oral dose): 0.27 Hz
- Gamma-power Pz-Oz, estimate of difference compared to placebo (75 mg single oral dose): 0.06 [−0.19, 0.32] P = .64 Hz
- Theta-power Fz-Cz, LSM CFB (75 mg single oral dose): 0.18 Hz
- Theta-power Fz-Cz, estimate of difference compared to placebo (75 mg single oral dose): 0.11 [−0.12, 0.33] P = .34 Hz
